According to ChEMBL document CHEMBL5724801, “EUbOPEN Chemogenomics Library - Multiplex” (2024):
“And” between values parts separate entries of the source, which are not always exact repeats. Equal values may be shown once.

Tested on: U2OS
Assay: Multiplex assay against U2OS
Type: toxicity, cell-based
Conditions: human
How it was run: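 At seeding, live cells were stained with Hoechst33342, BioTracker Green Microtubule Cytoskeleton Dye, MitoTracker Red and Annexin V Alexa Fluor 680. After compound addition they were imaged on a CQ1 microscope at 37°C and 5% CO2, and CellPathfinder machine-learning gating sorted them into Hoechst high-intensity objects or normal cells, with normal cells further split into healthy, pyknosed or fragmented nuclei and pyknosed cells into mitotic or apoptotic. Tubulin, mitochondrial-mass and membrane-permeability phenotypes are given as per cents of cells with healthy nuclei.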

[1] = 12 h, 1 µM, compound concentration 1 uM
[2] = 12 h, 10 µM, compound concentration 10 uM
[3] = 24 h, 1 µM, compound concentration 1 uM
[4] = 24 h, 10 µM, compound concentration 10 uM
[5] = 48 h, 1 µM, compound concentration 1 uM
[6] = 48 h, 10 µM, compound concentration 10 uM

## CC/C(=C(\c1ccc(O)cc1)c1ccc(OCCN(C)C)cc1)c1ccccc1 [AFIMOXIFENE]
[1]
  Population Fragmented Nuclei (%): 0.84% and 5.44%
  Population Healthy Nuclei (%): 90.45% and 83.67%
  Population Hoechst High Intensity Objects (%): 0%
  Population Membrane Permeable-Phenotype (%): 4.07%
  Population Mitochondria Different-Phenotype (%): 0.62% and 4.88%
  Population Mitotic Cells (%): 51.61% and 87.5%
  Population Normal (%): 100%
  Population Pyknosed Nuclei (%): 8.71% and 10.88%
  Population Tubulin-Different-Phenotype (%): 2.48% and 1.63%
  Total Cell Count: 356 and 147
[2]
  Population Apoptotic (%): 35.09% and 27.27%
  Population Fragmented Nuclei (%): 2.04% and 0.59%
  Population Healthy Nuclei (%): 78.57% and 73.37%
  Population Hoechst High Intensity Objects (%): 0%
  Population Membrane Permeable-Phenotype (%): 0.43% and 5.65%
  Population Mitotic Cells (%): 64.91% and 72.73%
  Population Normal (%): 100%
  Population Pyknosed Nuclei (%): 19.39% and 26.04%
  Population Tubulin-Different-Phenotype (%): 5.63% and 4.84%
  Total Cell Count: 294 and 169
[3]
  Population Apoptotic (%): 53.06% and 20%
  Population Fragmented Nuclei (%): 1.85% and 5.11%
  Population Healthy Nuclei (%): 88.09% and 83.52%
  Population Hoechst High Intensity Objects (%): 0%
  Population Membrane Permeable-Phenotype (%): 0.93% and 2.04%
  Population Mitochondria Different-Phenotype (%): 0.7% and 6.12%
  Population Mitotic Cells (%): 46.94% and 80%
  Population Normal (%): 100%
  Population Pyknosed Nuclei (%): 10.06% and 11.36%
  Population Tubulin-Different-Phenotype (%): 2.04%
  Total Cell Count: 487 and 176
[4]
  Population Apoptotic (%): 33.75% and 23.46%
  Population Fragmented Nuclei (%): 2.3%
  Population Healthy Nuclei (%): 77.24% and 56.72%
  Population Hoechst High Intensity Objects (%): 0%
  Population Membrane Permeable-Phenotype (%): 0.99% and 3.51%
  Population Mitotic Cells (%): 66.25% and 76.54%
  Population Normal (%): 100%
  Population Pyknosed Nuclei (%): 20.46% and 40.3%
  Population Tubulin-Different-Phenotype (%): 7.95% and 3.51%
  Total Cell Count: 391 and 201
[5]
  Population Apoptotic (%): 41.05% and 54.05%
  Population Fragmented Nuclei (%): 1.6% and 5.32%
  Population Healthy Nuclei (%): 87.51% and 81.56%
  Population Hoechst High Intensity Objects (%): 0%
  Population Membrane Permeable-Phenotype (%): 1.18% and 2.61%
  Population Mitochondria Different-Phenotype (%): 0.26% and 4.78%
  Population Mitotic Cells (%): 58.95% and 45.95%
  Population Normal (%): 100%
  Population Pyknosed Nuclei (%): 10.88% and 13.12%
  Population Tubulin-Different-Phenotype (%): 0.79% and 1.74%
[6]
  Population Apoptotic (%): 43.75% and 40.78%
  Population Fragmented Nuclei (%): 4.78% and 5.95%
  Population Healthy Nuclei (%): 74.84% and 55.76%
  Population Hoechst High Intensity Objects (%): 0%
  Population Membrane Permeable-Phenotype (%): 2%
  Population Mitotic Cells (%): 56.25% and 59.22%
  Population Normal (%): 100%
  Population Pyknosed Nuclei (%): 20.38% and 38.29%
  Population Tubulin-Different-Phenotype (%): 7.66% and 8.67%
  Total Cell Count: 628 and 269

## O=C(O)Cc1ccccc1Nc1c(Cl)cccc1Cl [DICLOFENAC]
[1]
  Population Apoptotic (%): 90% and 84%
  Population Fragmented Nuclei (%): 15% and 13%
  Population Healthy Nuclei (%): 78% and 76%
  Population Hoechst High Intensity Objects (%): 5% and 0%
  Population Membrane Permeable-Phenotype (%): 4% and 5%
  Population Mitochondria Different-Phenotype (%): 4% and 2%
  Population Mitotic Cells (%): 10% and 15%
  Population Normal (%): 94% and 99%
  Population Pyknosed Nuclei (%): 6% and 10%
  Population Tubulin-Different-Phenotype (%): 4% and 2%
  Total Cell Count: 164
[2]
  Population Apoptotic (%): 75% and 72%
  Population Fragmented Nuclei (%): 20% and 14%
  Population Healthy Nuclei (%): 68% and 76%
  Population Hoechst High Intensity Objects (%): 2% and 3%
  Population Membrane Permeable-Phenotype (%): 8%
  Population Mitochondria Different-Phenotype (%): 4% and 3%
  Population Mitotic Cells (%): 25% and 27%
  Population Normal (%): 97% and 96%
  Population Pyknosed Nuclei (%): 11% and 9%
  Population Tubulin-Different-Phenotype (%): 4% and 8%
  Total Cell Count: 258
[3]
  Population Apoptotic (%): 92% and 87%
  Population Fragmented Nuclei (%): 15% and 19%
  Population Healthy Nuclei (%): 76% and 70%
  Population Hoechst High Intensity Objects (%): 4% and 3%
  Population Membrane Permeable-Phenotype (%): 2% and 5%
  Population Mitochondria Different-Phenotype (%): 2%
  Population Mitotic Cells (%): 7% and 12%
  Population Normal (%): 95% and 96%
  Population Pyknosed Nuclei (%): 7% and 10%
  Population Tubulin-Different-Phenotype (%): 2%
  Total Cell Count: 191 and 165
[4]
  Population Apoptotic (%): 72% and 81%
  Population Fragmented Nuclei (%): 17% and 15%
  Population Healthy Nuclei (%): 72% and 77%
  Population Hoechst High Intensity Objects (%): 0% and 1%
  Population Membrane Permeable-Phenotype (%): 3% and 5%
  Population Mitochondria Different-Phenotype (%): 1% and 2%
  Population Mitotic Cells (%): 27% and 18%
  Population Normal (%): 99% and 98%
  Population Pyknosed Nuclei (%): 10% and 7%
  Population Tubulin-Different-Phenotype (%): 2% and 4%
  Total Cell Count: 311 and 153
[5]
  Population Apoptotic (%): 100% and 83%
  Population Fragmented Nuclei (%): 17% and 15%
  Population Healthy Nuclei (%): 71% and 70%
  Population Hoechst High Intensity Objects (%): 4% and 3%
  Population Membrane Permeable-Phenotype (%): 4%
  Population Mitochondria Different-Phenotype (%): 2% and 4%
  Population Mitotic Cells (%): 0% and 16%
  Population Normal (%): 95% and 96%
  Population Pyknosed Nuclei (%): 10% and 14%
  Population Tubulin-Different-Phenotype (%): 2% and 4%
  Total Cell Count: 271 and 216
[6]
  Population Apoptotic (%): 86% and 100%
  Population Fragmented Nuclei (%): 16% and 12%
  Population Healthy Nuclei (%): 73% and 75%
  Population Hoechst High Intensity Objects (%): 2% and 1%
  Population Membrane Permeable-Phenotype (%): 6%
  Population Mitochondria Different-Phenotype (%): 1%
  Population Mitotic Cells (%): 13% and 0%
  Population Normal (%): 97% and 98%
  Population Pyknosed Nuclei (%): 10% and 11%
  Population Tubulin-Different-Phenotype (%): 2% and 6%
  Total Cell Count: 436 and 220

## c1ccc2nc(N3CCNCC3)ccc2c1 [QUIPAZINE]
[1]
  Population Apoptotic (%): 38.46% and 42.86%
  Population Fragmented Nuclei (%): 2.12% and 3.18%
  Population Healthy Nuclei (%): 85.61% and 83.44%
  Population Hoechst High Intensity Objects (%): 0%
  Population Membrane Permeable-Phenotype (%): 0.28% and 1.53%
  Population Mitotic Cells (%): 61.54% and 57.14%
  Population Normal (%): 100%
  Population Pyknosed Nuclei (%): 12.26% and 13.38%
  Population Tubulin-Different-Phenotype (%): 0.28% and 0%
  Total Cell Count: 424 and 157
[2]
  Population Apoptotic (%): 41.67% and 21.05%
  Population Fragmented Nuclei (%): 2.14% and 2.94%
  Population Healthy Nuclei (%): 88.24% and 85.88%
  Population Hoechst High Intensity Objects (%): 0%
  Population Membrane Permeable-Phenotype (%): 2.12% and 2.05%
  Population Mitochondria Different-Phenotype (%): 0.61% and 9.59%
  Population Mitotic Cells (%): 58.33% and 78.95%
  Population Normal (%): 100%
  Population Pyknosed Nuclei (%): 9.63% and 11.18%
  Population Tubulin-Different-Phenotype (%): 1.21% and 0%
  Total Cell Count: 374 and 170
[3]
  Population Apoptotic (%): 52.86% and 39.13%
  Population Fragmented Nuclei (%): 0.69% and 1.94%
  Population Healthy Nuclei (%): 87.26% and 86.89%
  Population Hoechst High Intensity Objects (%): 0.17% and 0%
  Population Membrane Permeable-Phenotype (%): 0.79% and 3.91%
  Population Mitochondria Different-Phenotype (%): 0.39% and 6.7%
  Population Mitotic Cells (%): 47.14% and 60.87%
  Population Normal (%): 99.83% and 100%
  Population Pyknosed Nuclei (%): 12.05% and 11.17%
  Population Tubulin-Different-Phenotype (%): 1.38% and 0%
  Total Cell Count: 582 and 206
[4]
  Population Apoptotic (%): 40.82% and 48%
  Population Fragmented Nuclei (%): 0.76% and 0%
  Population Healthy Nuclei (%): 89.87% and 89.41%
  Population Hoechst High Intensity Objects (%): 0%
  Population Membrane Permeable-Phenotype (%): 1.06% and 3.32%
  Population Mitochondria Different-Phenotype (%): 0.43% and 6.16%
  Population Mitotic Cells (%): 59.18% and 52%
  Population Normal (%): 100%
  Population Pyknosed Nuclei (%): 9.37% and 10.59%
  Population Tubulin-Different-Phenotype (%): 1.28% and 0%
  Total Cell Count: 523 and 236
[5]
  Population Apoptotic (%): 43.56% and 50%
  Population Fragmented Nuclei (%): 2.56% and 1.98%
  Population Healthy Nuclei (%): 88.55% and 87.25%
  Population Hoechst High Intensity Objects (%): 0%
  Population Membrane Permeable-Phenotype (%): 0.9% and 1.95%
  Population Mitochondria Different-Phenotype (%): 0.2% and 3.9%
  Population Mitotic Cells (%): 56.44% and 50%
  Population Normal (%): 100%
  Population Pyknosed Nuclei (%): 8.9% and 10.76%
  Population Tubulin-Different-Phenotype (%): 0.9% and 0.32%
[6]
  Population Apoptotic (%): 39.47% and 52.17%
  Population Fragmented Nuclei (%): 3.42% and 0.25%
  Population Healthy Nuclei (%): 89.16% and 94.06%
  Population Hoechst High Intensity Objects (%): 0% and 0.25%
  Population Membrane Permeable-Phenotype (%): 0.99% and 2.63%
  Population Mitochondria Different-Phenotype (%): 0.11% and 1.84%
  Population Mitotic Cells (%): 60.53% and 47.83%
  Population Normal (%): 100% and 99.75%
  Population Pyknosed Nuclei (%): 7.42% and 5.69%
  Population Tubulin-Different-Phenotype (%): 1.42% and 0.79%
  Total Cell Count: 1024 and 405
